# Reference: ChEMBL document CHEMBL4689842, “EUbOPEN Chemogenomics Library wave 1” (2021)
# Test system: U2OS
# Assay: Multiplex assay against U2OS
# Assay type: toxicity, cell-based
# Settings: human
# Summary of the method: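 On a CQ1 microscope at 37°C and 5% CO2, live cells were imaged after compound addition. They had been stained at seeding with Hoechst33342, BioTracker Green Microtubule Cytoskeleton Dye, MitoTracker Red and Annexin V Alexa Fluor 680. CellPathfinder machine-learning gating assigned cells to Hoechst high-intensity objects or normal cells, normal cells to healthy, pyknosed or fragmented nuclei, and pyknosed cells to mitotic or apoptotic. Tubulin, mitochondrial-mass and membrane-permeability phenotypes are per cents of healthy-nucleus cells.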
# [1] = 12 h, 1 µM, compound concentration 1 uM, replicate 1
# [2] = 12 h, 1 µM, compound concentration 1 uM, replicate 2
# [3] = 12 h, 10 µM, compound concentration 10 uM, replicate 1
# [4] = 12 h, 10 µM, compound concentration 10 uM, replicate 2
# [5] = 24 h, 1 µM, compound concentration 1 uM, replicate 1
# [6] = 24 h, 1 µM, compound concentration 1 uM, replicate 2
# [7] = 24 h, 10 µM, compound concentration 10 uM, replicate 1
# [8] = 24 h, 10 µM, compound concentration 10 uM, replicate 2
smiles,measurement,setting,value
CN(C)CCOc1ccc(-c2nc(-c3ccncc3)c(-c3ccc4c(c3)CC/C4=N\O)[nH]2)cc1 [SB590885],Population Apoptotic (%),[1],72%
same,Population Fragmented Nuclei (%),[1],22%
same,Population Healthy Nuclei (%),[1],42%
same,Population Hoechst High Intensity Objects (%),[1],9%
same,Population Membrane Permeable-Phenotype (%),[1],45%
same,Population Mitochondria Different-Phenotype (%),[1],30%
same,Population Mitotic Cells (%),[1],27%
same,Population Normal (%),[1],90%
same,Population Pyknosed Nuclei (%),[1],34%
same,Population Tubulin-Different-Phenotype (%),[1],54%
same,Total Cell Count,[1],200
same,Population Apoptotic (%),[2],88%
same,Population Fragmented Nuclei (%),[2],41%
same,Population Healthy Nuclei (%),[2],34%
same,Population Hoechst High Intensity Objects (%),[2],15%
same,Population Membrane Permeable-Phenotype (%),[2],38%
same,Population Mitochondria Different-Phenotype (%),[2],28%
same,Population Mitotic Cells (%),[2],11%
same,Population Normal (%),[2],84%
same,Population Pyknosed Nuclei (%),[2],23%
same,Population Tubulin-Different-Phenotype (%),[2],51%
same,Total Cell Count,[2],155
same,Population Apoptotic (%),[3],42%
same,Population Fragmented Nuclei (%),[3],5%
same,Population Hoechst High Intensity Objects (%),[3],3%
same,Population Membrane Permeable-Phenotype (%),[3],11%
same,Population Mitochondria Different-Phenotype (%),[3],23%
same,Population Mitotic Cells (%),[3],57%
same,Population Normal (%),[3],96%
same,Population Pyknosed Nuclei (%),[3],7%
same,Population Tubulin-Different-Phenotype (%),[3],26%
same,Total Cell Count,[3],149
same,Population Apoptotic (%),[4],37%
same,Population Fragmented Nuclei (%),[4],6%
same,Population Healthy Nuclei (%),[4],87%
same,Population Hoechst High Intensity Objects (%),[4],10%
same,Population Membrane Permeable-Phenotype (%),[4],14%
same,Population Mitochondria Different-Phenotype (%),[4],28%
same,Population Mitotic Cells (%),[4],62%
same,Population Normal (%),[4],89%
same,Population Pyknosed Nuclei (%),[4],5%
same,Population Tubulin-Different-Phenotype (%),[4],33%
same,Total Cell Count,[4],78
same,Population Apoptotic (%),[5],85%
same,Population Fragmented Nuclei (%),[5],15%
same,Population Healthy Nuclei (%),[5],38%
same,Population Hoechst High Intensity Objects (%),[5],19%
same,Population Membrane Permeable-Phenotype (%),[5],34%
same,Population Mitochondria Different-Phenotype (%),[5],34%
same,Population Mitotic Cells (%),[5],14%
same,Population Normal (%),[5],80%
same,Population Pyknosed Nuclei (%),[5],45%
same,Population Tubulin-Different-Phenotype (%),[5],37%
same,Total Cell Count,[5],280
same,Population Apoptotic (%),[6],91%
same,Population Fragmented Nuclei (%),[6],35%
same,Population Healthy Nuclei (%),[6],25%
same,Population Hoechst High Intensity Objects (%),[6],21%
same,Population Membrane Permeable-Phenotype (%),[6],33%
same,Population Mitochondria Different-Phenotype (%),[6],41%
same,Population Mitotic Cells (%),[6],8%
same,Population Normal (%),[6],78%
same,Population Pyknosed Nuclei (%),[6],38%
same,Population Tubulin-Different-Phenotype (%),[6],30%
same,Total Cell Count,[6],196
same,Population Apoptotic (%),[7],44%
same,Population Fragmented Nuclei (%),[7],5%
same,Population Healthy Nuclei (%),[7],90%
same,Population Hoechst High Intensity Objects (%),[7],2%
same,Population Membrane Permeable-Phenotype (%),[7],12%
same,Population Mitochondria Different-Phenotype (%),[7],21%
same,Population Mitotic Cells (%),[7],55%
same,Population Normal (%),[7],97%
same,Population Pyknosed Nuclei (%),[7],3%
same,Population Tubulin-Different-Phenotype (%),[7],30%
same,Total Cell Count,[7],144
same,Population Apoptotic (%),[8],50%
same,Population Fragmented Nuclei (%),[8],7%
same,Population Healthy Nuclei (%),[8],89%
same,Population Hoechst High Intensity Objects (%),[8],7%
same,Population Membrane Permeable-Phenotype (%),[8],8%
same,Population Mitochondria Different-Phenotype (%),[8],38%
same,Population Mitotic Cells (%),[8],50%
same,Population Normal (%),[8],92%
same,Population Tubulin-Different-Phenotype (%),[8],37%
same,Total Cell Count,[8],80
